In brackets after ≈: the same amount, converted by molar mass. Activity calls are given as the source filed them. The rule behind the calls is not given here.
Key:
Staphylococcus aureus [1] = assay: Antibacterial activity against Staphylococcus aureus ATCC 29213 incubated for 24 hrs by Alamar blue staining based microdilution method; type: functional
[2] = Cytotoxicity in human HepG2 cells incubated for 24 hrs by MTT assay; type: toxicity, cell-based
In short: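 HepG2 cells, 1 × 10^4 per well in DMEM/10% FBS, 24 h attachment; compounds 200 to 0.19 μg ml−1 for 24 h at 37 °C, 5% CO2; MTT 2.5 mg ml−1 for 3 h, formazan in DMSO, OD 570 nm; doxorubicin 10 μM control.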

Staphylococcus aureus [3] = assay: Antibacterial activity against methicillin-resistant Staphylococcus aureus ATCC 15187 incubated for 24 hrs by Alamar blue staining based microdilution method; type: functional
Escherichia coli = assay: Antibacterial activity against Escherichia coli ATCC 25922 incubated for 24 hrs by Alamar blue staining based microdilution method; type: functional

Compound	MIC (Staphylococcus aureus [1])	IC50 at 24 h [2]	MIC (Staphylococcus aureus [3])	MIC (Escherichia coli)
CCCc1nn(C)c2c(NCCN3CCCCC3)nc(-c3ccc([N+](=O)[O-])o3)nc12	> 32 µg/mL	> 50 µg/mL	> 32 µg/mL	inactive
CCCc1nn(C)c2c(NCCCCCCO)nc(-c3ccc([N+](=O)[O-])o3)nc12	32 µg/mL (≈ 79.5 µM)	> 50 µg/mL	2 µg/mL (≈ 4.97 µM)	inactive
CCCc1nn(C)c2c(NCCCO)nc(-c3ccc([N+](=O)[O-])o3)nc12	4 µg/mL (≈ 11.1 µM)	> 50 µg/mL	2 µg/mL (≈ 5.55 µM)	inactive
CCCc1nn(C)c2c(Nc3ccc(F)cc3)nc(-c3ccc([N+](=O)[O-])o3)nc12	8 µg/mL (≈ 20.2 µM)	> 50 µg/mL	0.25 µg/mL (≈ 0.631 µM)	inactive
CCCc1nn(C)c2c(Nc3ccc(C(F)(F)F)cc3)nc(-c3ccc([N+](=O)[O-])o3)nc12	> 32 µg/mL	> 50 µg/mL	> 32 µg/mL	inactive
CCCc1nn(C)c2c(N3CCN(C)CC3)nc(-c3ccc([N+](=O)[O-])o3)nc12	> 32 µg/mL	> 50 µg/mL	> 32 µg/mL	inactive
CCCc1nn(C)c2c(Nc3cccc(O)c3)nc(-c3ccc([N+](=O)[O-])o3)nc12	4 µg/mL (≈ 10.1 µM)	> 50 µg/mL	1 µg/mL (≈ 2.54 µM)	inactive
CCCc1nn(C)c2c(N3CCC(O)CC3)nc(-c3ccc([N+](=O)[O-])o3)nc12	16 µg/mL (≈ 41.4 µM)	> 50 µg/mL	0.5 µg/mL (≈ 1.29 µM)	inactive
CCCc1nn(C)c2c(Nc3ccccc3O)nc(-c3ccc([N+](=O)[O-])o3)nc12	0.5 µg/mL (≈ 1.27 µM)	> 50 µg/mL	1 µg/mL (≈ 2.54 µM)	inactive
CCCc1nn(C)c2c(NCc3ccccc3)nc(-c3ccc([N+](=O)[O-])o3)nc12	> 32 µg/mL	> 50 µg/mL	> 32 µg/mL	inactive
CCCc1nn(C)c2c(N3CCCCC3)nc(-c3ccc([N+](=O)[O-])o3)nc12	> 32 µg/mL	> 50 µg/mL	> 32 µg/mL	inactive
CCCc1nn(C)c2c(NCc3ccc(OC)c(F)c3)nc(-c3ccc([N+](=O)[O-])o3)nc12	> 32 µg/mL	> 50 µg/mL	> 32 µg/mL	inactive
CCCc1nn(C)c2c(N3CCN(c4ccncc4)CC3)nc(-c3ccc([N+](=O)[O-])o3)nc12	1 µg/mL (≈ 2.23 µM)	> 50 µg/mL	0.25 µg/mL (≈ 0.557 µM)	inactive
CCCc1nn(C)c2c(NCCCCCO)nc(-c3ccc([N+](=O)[O-])o3)nc12	4 µg/mL (≈ 10.3 µM)	38.1 µg/mL (≈ 98.1 µM)	0.5 µg/mL (≈ 1.29 µM)	inactive
CCCc1nn(C)c2c(Nc3ccc(Br)cc3)nc(-c3ccc([N+](=O)[O-])o3)nc12	> 32 µg/mL	> 50 µg/mL	> 32 µg/mL	inactive
CCCc1nn(C)c2c(NCCCN3CCOCC3)nc(-c3ccc([N+](=O)[O-])o3)nc12	> 32 µg/mL	> 50 µg/mL	> 32 µg/mL	inactive
CCCc1nn(C)c2c(N3CCCC3)nc(-c3ccc([N+](=O)[O-])o3)nc12	> 32 µg/mL	> 50 µg/mL	> 32 µg/mL	inactive
CCCc1nn(C)c2c(N3CCC(=O)CC3)nc(-c3ccc([N+](=O)[O-])o3)nc12	> 32 µg/mL	> 50 µg/mL	16 µg/mL (≈ 41.6 µM)	inactive
CCCc1nn(C)c2c(NC3CCOCC3)nc(-c3ccc([N+](=O)[O-])o3)nc12	> 32 µg/mL	> 50 µg/mL	> 32 µg/mL	inactive
CCCc1nn(C)c2c(Nc3ccncc3)nc(-c3ccc([N+](=O)[O-])o3)nc12	0.5 µg/mL (≈ 1.32 µM)	> 50 µg/mL	4 µg/mL (≈ 10.5 µM)	4 µg/mL (≈ 10.5 µM)
CCCc1nn(C)c2c(Nc3cccc(F)c3)nc(-c3ccc([N+](=O)[O-])o3)nc12	> 32 µg/mL	38.9 µg/mL (≈ 98 µM)	4 µg/mL (≈ 10.1 µM)	inactive

Source: ChEMBL document CHEMBL6182837, “Discovery and biological evaluation of nitrofuranyl-pyrazolopyrimidine hybrid conjugates as potent antimicrobial agents targeting Staphylococcus aureus and methicillin-resistant S. aureus” (RSC Med Chem, 2025)
